Hits are enriched below; roughly 3.1% of the tested compounds scored in any of these assays.
KCNK3 block: human KCNK3 channel inhibition, primary screen; O14649; CHO-KCNK3 thallium flux, FluxOR fluorescence; active compounds read low; B-score at 10 µM; 0.84% of 340,000 active;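 active = B-score under library mean minus 4 SD, starting fluorescence ratio at most library mean plus 5 SD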;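 note: more negative B-score means stronger inhibition of thallium flux through KCNK3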
KCNQ1 act: potentiators or activators of human KCNQ1 potassium channel | P51787 | CHO-K1 KCNQ1, thallium flux FluxOR fluorescence; active compounds read high | B-score at 10 µM | 0.35% of 310,000 active | AID 2648;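 active = fluorescence ratio B-score, a plate-corrected score, at least three library SD, with initial intensity B-score within 5 SD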
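System: Stable KCNQ1 CHO-K1 line | Incubation: 90 min dye loading and 20 min compound exposure, both at room temperature | Measure: Ratio B score | Medium: Assay buffer for compound exposure, DMSO matched across wells | Compound dosing: Single-concentration screen | Probe or stimulus: K+/Tl+ depolarizing stimulus | Measured by: Kinetic FluxOR fluorescence, 10 s baseline plus 110 s post-stimulus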
hERG protect: compounds protecting human hERG from proarrhythmic drug block | Q12809 | CHO-hERG, FluxOR thallium flux, dofetilide IC70 present | activation (rescue from dofetilide block), less the hit threshold, % at 10 µM | 0.51% of 310,000 active | AID 1511;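 active = activation above the mean of controls blocked by dofetilide plus 5 SD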;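 note: thallium influx through hERG after potassium depolarization seen as dye fluorescence rise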
KCNK9 inh: inhibitors of human KCNK9 two-pore domain potassium channel; B-score at 10 µM; 1.2% of 310,000 active; HEK293 KCNK9, FluxOR thallium flux fluorescence; active compounds read low; Q9NPC2; AID 488922;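 active = ratio B-score over 3 SD below the library mean, with starting fluorescence within 5 SD of its mean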;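 note: negative B-score means less thallium flux so channel inhibition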
KCNQ1 block: blocks the human KCNQ1 potassium channel | P51787 | CHO-K1 KCNQ1, FluxOR thallium flux fluorescence; active compounds read high | B-score at 10 µM | 1.3% of 310,000 active | AID 2642;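 active = compounds whose thallium flux B-score, printed positive for inhibition, exceeds three library SD while starting fluorescence stays within three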;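 note: channel opened by potassium depolarization with thallium stimulus after 20 min compound exposure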
KCNK3 inh conf: confirmation of human KCNK3 two-pore domain potassium channel inhibitors; shares compounds with KCNK3 block; CHO-KCNK3 thallium flux, FluxOR fluorescence; 0% buffer, 100% carvedilol maximal block; ratio percent of control, % at 10 µM; 99% of 2,400 active; AID 651638;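 active = ratio percent of control, averaged over triplicates, above buffer control mean plus 5 SD, cut at about 64% in these data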;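 note: ratio is the fluorescence rise from min to max over baseline after thallium stimulus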
KCNK3 noninduced: activity in cells without induced KCNK3 expression | shares compounds with KCNK3 block | non-induced KCNK3 parental cells, FluxOR thallium flux; active compounds read low | thallium flux ratio (lower = more inhibition) at 10 µM | 40% of 2,400 active;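 active = thallium flux ratio, averaged over three wells, more than 5 SD below the buffer control mean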;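 note: host cells are CHO cells without KCNK3 induction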
Numbers stand for hits.

`CC1(C)CC(=O)C2=C(C1)OC(N)=C(C#N)C2c1cccs1` (centres undefined) gave KCNK3 block inactive, KCNQ1 act inactive, hERG protect inactive, KCNK9 inh inactive and KCNQ1 block inactive.
CCCc1cc(C(=O)Nc2ccc(C(=O)c3ccccc3)cc2)n(C)n1 was read as KCNK3 block -13, KCNQ1 act inactive, hERG protect inactive, KCNK9 inh inactive, KCNQ1 block inactive, KCNK3 inh conf 132 and KCNK3 noninduced 0.15.
For O=C(NCc1ccccc1)c1cccc(COc2ccccc2Cl)c1 the results were KCNK3 block -11.6, KCNQ1 act inactive, hERG protect inactive, KCNK9 inh inactive, KCNQ1 block 6, KCNK3 inh conf 112.3 and KCNK3 noninduced inactive.
`CN(C)S(=O)(=O)Oc1ccc(C(=O)Nc2cccc(Cl)c2)cc1` gave KCNK3 block -8.86, KCNQ1 act inactive, hERG protect inactive, KCNK9 inh inactive, KCNQ1 block inactive, KCNK3 inh conf 106.3 and KCNK3 noninduced inactive.
COc1cccc(-c2nc(NCc3ccccc3)c3ccccc3n2)c1O was read as KCNK3 block inactive, KCNQ1 act inactive, hERG protect inactive, KCNK9 inh inactive and KCNQ1 block inactive.
O=S(=O)(N1CCCCC1)N1CCN(c2cc(Cl)ccc2Cl)CC1 was read as KCNK3 block -9.16, KCNQ1 act inactive, hERG protect inactive, KCNK9 inh inactive, KCNQ1 block inactive, KCNK3 inh conf 111.3 and KCNK3 noninduced inactive.
`COc1ccc(S(=O)(=O)N2CCCCC2)cc1NC(=O)c1ccc(N2CCCC2=O)cc1` gave KCNK3 block inactive.
Screening COc1ccc(NC(=O)CN(C)C(=O)C(C)Oc2ccc(Br)cc2)cc1 (centres undefined) returned KCNK3 block inactive, KCNQ1 act inactive, hERG protect inactive, KCNK9 inh inactive and KCNQ1 block inactive.
For COC1(OC)C(/C=C/c2ccc(C)cc2)C(C#N)(C#N)C1(OC)OC (centres undefined) the results were KCNK3 block -10.4, KCNQ1 act inactive, hERG protect inactive, KCNK9 inh inactive, KCNQ1 block inactive, KCNK3 inh conf 133.3 and KCNK3 noninduced 0.145.
Cc1cccc(C(=O)NCC(=O)OCCOc2ccccc2Cl)c1 was read as KCNK3 block -9.14, KCNQ1 act inactive, hERG protect inactive, KCNK9 inh inactive, KCNQ1 block inactive, KCNK3 inh conf 86.3 and KCNK3 noninduced inactive.
For O=C(Nc1ccc(Br)c(C(F)(F)F)c1)c1ccc(C(F)(F)F)cc1 the results were KCNK3 block -10.2, KCNQ1 act inactive, hERG protect inactive, KCNK9 inh inactive, KCNQ1 block 12, KCNK3 inh conf 118.7 and KCNK3 noninduced 0.103.
`Cc1c(CCOC(=O)c2ccccc2)sc[n+]1CC(=O)c1ccc(Br)cc1` gave KCNK3 block inactive, KCNQ1 act inactive, hERG protect inactive, KCNK9 inh inactive and KCNQ1 block inactive.
For Cc1c(C(=O)OC(C)C(=O)N(C)Cc2ccccc2)oc2ccccc12 (centres undefined) the results were KCNK3 block -12, KCNK3 inh conf 77 and KCNK3 noninduced inactive.
Screening CCN(CC(=O)Nc1cccc(C#N)c1)CC(=O)Nc1cccc(OC)c1 returned KCNK3 block -9.7, KCNQ1 act inactive, hERG protect inactive, KCNK9 inh inactive, KCNQ1 block inactive, KCNK3 inh conf 90 and KCNK3 noninduced inactive.
`COc1cc(/C=C2\C(=O)ON=C2c2ccccc2)cc(Cl)c1O` gave KCNK3 block -8.87, KCNQ1 act inactive, hERG protect inactive, KCNK9 inh inactive, KCNQ1 block inactive, KCNK3 inh conf 115.3 and KCNK3 noninduced 0.143.
For O=C(Nc1ccccc1Cl)N1CCCN(c2nc(-c3ccccc3)ns2)CC1 the results were KCNK3 block -12, KCNQ1 act inactive, hERG protect inactive, KCNK9 inh -7, KCNQ1 block inactive, KCNK3 inh conf 112 and KCNK3 noninduced inactive.
Cc1cccc(N2CCN(C(=S)c3ccc4c(c3)OCO4)CC2)c1 was read as KCNK3 block inactive.
`COC(=O)c1cc(-c2c(-c3ccc4c(c3)OCO4)noc2-c2ccsc2)cc([N+](=O)[O-])c1` gave KCNK3 block inactive, KCNQ1 act inactive, hERG protect inactive, KCNK9 inh inactive and KCNQ1 block inactive.
CCOC(=O)CNC(=O)C1c2ccccc2Oc2ccccc21 was read as KCNK3 block -12.4, KCNQ1 act inactive, hERG protect inactive, KCNK9 inh inactive, KCNQ1 block inactive, KCNK3 inh conf 50.3 and KCNK3 noninduced inactive.
For CCCN1C2CCCC1CC(NC(=O)c1ccccc1OCC)C2 (centres undefined) the results were KCNK3 block inactive, KCNQ1 act inactive, hERG protect inactive, KCNK9 inh inactive and KCNQ1 block inactive.
For O=C(CC1C[C@H](C(=O)N2CCOCC2)[C@@]2(CCC3CCCC3)c3[nH]c4ccccc4c3CCN2C1=O)NCC12CC3CC(CC(C3)C1)C2 (some centres undefined) the results were KCNK3 block inactive.
Cc1ccccc1NC(=O)c1cccc2c1C(=O)N(C1CCCCC1)C2 was read as KCNK3 block inactive, KCNQ1 act inactive, hERG protect inactive, KCNK9 inh inactive and KCNQ1 block inactive.
Screening CC1CCN(C(=O)CSc2nc3cccnc3n2C)CC1 returned KCNK3 block inactive, KCNQ1 act inactive, hERG protect inactive, KCNK9 inh inactive and KCNQ1 block inactive.
Cc1ccc(S(=O)(=O)/C(C#N)=C/c2c(N3CCOCC3)nc3c(C)cccn3c2=O)cc1 was read as KCNK3 block inactive, KCNQ1 act inactive, hERG protect inactive, KCNK9 inh inactive and KCNQ1 block inactive.
For Cc1oc(-c2cccc3ccccc23)nc1CN1CCN(c2ncnc3ccccc23)CC1 the results were KCNK3 block -9.67, KCNQ1 act inactive, hERG protect inactive, KCNK9 inh inactive, KCNQ1 block inactive, KCNK3 inh conf 112.3 and KCNK3 noninduced inactive.
COc1cc(C)ccc1OCCOc1cc(C)ccc1Cl was read as KCNK3 block -8.72, KCNQ1 act inactive, hERG protect inactive, KCNK9 inh inactive, KCNQ1 block inactive, KCNK3 inh conf 88.3 and KCNK3 noninduced inactive.
For Cc1oc(-c2cccc(Cl)c2)nc1CN1CCCC(C(=O)NC(C)c2ccc3c(c2)OCCO3)C1 (centres undefined) the results were KCNK3 block -10.8, KCNQ1 act inactive, hERG protect inactive, KCNK9 inh inactive, KCNQ1 block inactive, KCNK3 inh conf 127.3 and KCNK3 noninduced 0.119.
Screening CN(Cc1cn(C)nc1-c1ccc(Oc2ccccc2)cc1)Cc1cnc2ccccn12 returned KCNK3 block -9.4, KCNQ1 act inactive, hERG protect inactive, KCNK9 inh -7, KCNQ1 block 7, KCNK3 inh conf 131 and KCNK3 noninduced 0.13.

Source: PubChem
